Experimental data as given in ChEMBL document CHEMBL3992547, “Antimicrobial activity of rhodanine-3-acetic acid derivatives” (Bioorg Med Chem, 2017).
Calls of active or inactive are those of the source.

Key:
[1] = tested on: Staphylococcus epidermidis; assay: Antibacterial activity against Staphylococcus epidermidis H 6966/08 incubated for 48 hrs under dark condition by microdilution broth assay; assay type: functional; conditions: H 6966/08, 48 h
Outline: (§1)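 Broth microdilution per M07-A07, modified, in Mueller-Hinton broth adjusted to pH 7.4 (±0.2). Inoculum is prepared in sterile water to McFarland 0.5 (1.5 × 10⁸ CFU/mL). Plates are incubated in the dark at 35 °C in humid air. MIC is read after 24 and 48 h as at least 95% growth reduction versus control (IC₉₅).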

Mycobacterium kansasii [2] = assay: Antimycobacterial activity against Mycobacterium kansasii isolate 235/80 after 7 days by micromethod; assay type: functional; conditions: isolate 235/80, 168 h
Escherichia coli [3] = assay: Antibacterial activity against Escherichia coli CCM 4517 incubated for 48 hrs under dark condition by microdilution broth assay; assay type: functional; conditions: CCM 4517, 48 h; outline: as §1
Aspergillus fumigatus [4] = assay: Antifungal activity against Aspergillus fumigatus 231 after 24 hrs by microdilution broth assay; assay type: functional; conditions: Aspergillus fumigatus, 231, 24 h
Outline: (§2)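 Broth microdilution per CLSI M27-A3 and M38-A2 in RPMI 1640 with glutamine, buffered to pH 7.0 with MOPS. Compounds are diluted in DMSO. Final inoculum is 5 × 10³ CFU/mL for yeasts and 0.5–5 × 10⁴ CFU/mL for moulds. Plates are incubated in the dark at 35 °C in humid air and read visually and/or at 540 nm after 24 and 48 h. MIC is ≥80% growth reduction (IC₈₀) for yeasts and ≥50% (IC₅₀) for filamentous fungi.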

Klebsiella pneumoniae [5] = assay: Antibacterial activity against Klebsiella pneumoniae D 11750/08 up to 500 uM incubated for 24 to 48 hrs under dark condition by microdilution broth assay; assay type: functional; outline: as §1
Mycobacterium avium [6] = assay: Antimycobacterial activity against Mycobacterium avium 330/88 measured after 21 days by micromethod; assay type: functional; conditions: 330/88, 504 h
Lichtheimia corymbifera = assay: Antifungal activity against Absidia corymbifera 272 after 24 to 48 hrs hrs by microdilution broth assay; assay type: functional; outline: as §2
Staphylococcus aureus [7] = assay: Antibacterial activity against Staphylococcus aureus CCM 4516/08 incubated for 48 hrs under dark condition by microdilution broth assay; assay type: functional; conditions: CCM 4516/08, 48 h; outline: as §1
Mycobacterium avium [8] = assay: Antimycobacterial activity against Mycobacterium avium 330/88 measured after 14 days by micromethod; assay type: functional; conditions: 330/88, 336 h
Mycobacterium kansasii [9] = assay: Antimycobacterial activity against Mycobacterium kansasii isolate 235/80 after 21 days by micromethod; assay type: functional; conditions: isolate 235/80, 504 h
Staphylococcus aureus [10] = assay: Antibacterial activity against methicillin-resistant Staphylococcus aureus H 5996/08 incubated for 48 hrs under dark condition by microdilution broth assay; assay type: functional; conditions: H 5996/08, 48 h
Outline: (§3)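 Microdilution broth method modified per M07-A07, in Mueller-Hinton broth adjusted to pH 7.4 (±0.2). Inoculum made in sterile water to 0.5 McFarland (1.5 × 10⁸ CFU/mL). Plates incubated in the dark at 35 °C in a humid atmosphere, with reads at 24 and 48 h. MIC taken as at least 95% growth reduction (IC₉₅) versus control.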

Aspergillus fumigatus [11] = assay: Antifungal activity against Aspergillus fumigatus 231 after 48 hrs by microdilution broth assay; assay type: functional; conditions: Aspergillus fumigatus, 231, 48 h; outline: as §2
[12] = Solubility of the compound in Sula's semisynthetic medium up to 1 mM; assay type: physicochemical
Mycobacterium kansasii [13] = assay: Antimycobacterial activity against Mycobacterium kansasii isolate 6509/96 after 14 days by micromethod; assay type: functional; conditions: isolate 6509/96, 336 h
[14] = tested on: Mycobacterium tuberculosis; assay: Antimycobacterial activity against Mycobacterium tuberculosis H37Rv 331/88 measured after 21 days by micromethod; assay type: functional; conditions: H37Rv 331/88, 504 h
Mycobacterium kansasii [15] = assay: Antimycobacterial activity against Mycobacterium kansasii isolate 235/80 after 14 days by micromethod; assay type: functional; conditions: isolate 235/80, 336 h
Staphylococcus aureus [16] = assay: Antibacterial activity against methicillin-resistant Staphylococcus aureus H 5996/08 incubated for 24 hrs under dark condition by microdilution broth assay; assay type: functional; conditions: H 5996/08, 24 h; outline: as §3
Candida albicans [17] = assay: Antifungal activity against Candida albicans ATCC 44859 after 48 hrs by microdilution broth assay; assay type: functional; conditions: ATCC 44859, 48 h; outline: as §2
[18] = tested on: Mycobacterium tuberculosis; assay: Antimycobacterial activity against Mycobacterium tuberculosis H37Rv 331/88 measured after 14 days by micromethod; assay type: functional; conditions: H37Rv 331/88, 336 h
[19] = tested on: Staphylococcus epidermidis; assay: Antibacterial activity against Staphylococcus epidermidis H 6966/08 incubated for 24 hrs under dark condition by microdilution broth assay; assay type: functional; conditions: H 6966/08, 24 h; outline: as §1
Escherichia coli [20] = assay: Antibacterial activity against Escherichia coli CCM 4517 incubated for 24 hrs under dark condition by microdilution broth assay; assay type: functional; conditions: CCM 4517, 24 h; outline: as §1
Candida tropicalis [21] = assay: Antifungal activity against Candida tropicalis 156 after 24 hrs by microdilution broth assay; assay type: functional; conditions: Candida tropicalis, 156, 24 h; outline: as §2
[22] = tested on: Trichophyton mentagrophytes; assay: Antifungal activity against Trichophyton mentagrophytes 445 after 120 hrs by microdilution broth assay; assay type: functional; conditions: Trichophyton mentagrophytes, 445, 120 h
Outline: (§4)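 Broth microdilution per CLSI M38-A2 in RPMI 1640 with glutamine, buffered to pH 7.0 with MOPS, with DMSO as diluent. Final inoculum is 0.5–5 × 10⁴ CFU/mL. Plates are incubated in the dark at 35 °C in humid air and read visually and/or at 540 nm after 72 and 120 h. MIC is at least 50% growth reduction versus control.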

Trichosporon asahii [23] = assay: Antifungal activity against Trichosporon asahii 1188 after 24 hrs by microdilution broth assay; assay type: functional; conditions: Trichosporon asahii, 1188, 24 h; outline: as §2
Candida albicans [24] = assay: Antifungal activity against Candida albicans ATCC 44859 after 24 hrs by microdilution broth assay; assay type: functional; conditions: ATCC 44859, 24 h; outline: as §2
[25] = tested on: Trichophyton mentagrophytes; assay: Antifungal activity against Trichophyton mentagrophytes 445 after 72 hrs by microdilution broth assay; assay type: functional; conditions: Trichophyton mentagrophytes, 445, 72 h; outline: as §4
Pichia kudriavzevii = assay: Antifungal activity against Candida krusei E28 after 24 to 48 hrs hrs by microdilution broth assay; assay type: functional; outline: as §2
Candida tropicalis [26] = assay: Antifungal activity against Candida tropicalis 156 after 48 hrs by microdilution broth assay; assay type: functional; conditions: Candida tropicalis, 156, 48 h; outline: as §2
Nakaseomyces glabratus [27] = assay: Antifungal activity against Candida glabrata 20/I after 48 hrs by microdilution broth assay; assay type: functional; outline: as §2
Staphylococcus aureus [28] = assay: Antibacterial activity against Staphylococcus aureus CCM 4516/08 incubated for 24 hrs under dark condition by microdilution broth assay; assay type: functional; conditions: CCM 4516/08, 24 h; outline: as §1
Enterococcus [29] = assay: Antibacterial activity against Enterococcus sp. J 14365/08 incubated for 48 hrs under dark condition by microdilution broth assay; conditions: J 14365/08, 48 h
Klebsiella pneumoniae [30] = assay: Antibacterial activity against ESBL positive Klebsiella pneumoniae J 14368/08 up to 500 uM incubated for 24 to 48 hrs under dark condition by microdilution broth assay; assay type: functional; outline: as §1
Pseudomonas aeruginosa = assay: Antibacterial activity against Pseudomonas aeruginosa CCM 1961 up to 500 uM incubated for 24 to 48 hrs under dark condition by microdilution broth assay; assay type: functional; outline: as §1
Mycobacterium kansasii [31] = assay: Antimycobacterial activity against Mycobacterium kansasii isolate 6509/96 after 7 days by micromethod; assay type: functional; conditions: isolate 6509/96, 168 h
Nakaseomyces glabratus [32] = assay: Antifungal activity against Candida glabrata 20/I after 24 hrs by microdilution broth assay; assay type: functional; outline: as §2
Enterococcus [33] = assay: Antibacterial activity against Enterococcus sp. J 14365/08 incubated for 24 hrs under dark condition by microdilution broth assay; conditions: J 14365/08, 24 h
Trichosporon asahii [34] = assay: Antifungal activity against Trichosporon asahii 1188 after 48 hrs by microdilution broth assay; assay type: functional; conditions: Trichosporon asahii, 1188, 48 h; outline: as §2
Mycobacterium kansasii [35] = assay: Antimycobacterial activity against Mycobacterium kansasii isolate 6509/96 after 21 days by micromethod; assay type: functional; conditions: isolate 6509/96, 504 h

O=C(CN1C(=O)CSC1=S)Nc1ccccc1
> 500 µM: MIC95 (Escherichia coli [3]) | MIC50 (Aspergillus fumigatus [4]) | MIC95 (Staphylococcus aureus [10]) | MIC50 (Aspergillus fumigatus [11]) | MIC95 (Staphylococcus aureus [16]) | MIC80 (Candida albicans [17]) | MIC95 (Escherichia coli [20]) | MIC50 [22] | MIC80 (Trichosporon asahii [23]) | MIC80 (Candida albicans [24]) | MIC50 [25] | MIC80 (Nakaseomyces glabratus [27]) | MIC80 (Nakaseomyces glabratus [32]) | MIC80 (Trichosporon asahii [34])
1000 µM: MIC (Mycobacterium kansasii [2]) | MIC (Mycobacterium avium [8]) | MIC (Mycobacterium kansasii [9]) | MIC (Mycobacterium kansasii [13]) | MIC [14] | MIC (Mycobacterium kansasii [15]) | MIC [18] | MIC (Mycobacterium kansasii [31]) | MIC (Mycobacterium kansasii [35])
500 µM: MIC95 [1] | MIC95 (Staphylococcus aureus [7]) | MIC95 [19] | MIC80 (Candida tropicalis [21]) | MIC80 (Candida tropicalis [26]) | MIC95 (Staphylococcus aureus [28]) | MIC95 (Enterococcus [29]) | MIC95 (Enterococcus [33])
Soluble: solubility [12]
> 1000 µM: MIC (Mycobacterium avium [6])
inactive: Activity (Klebsiella pneumoniae [5]) | Activity (Lichtheimia corymbifera) | Activity (Pichia kudriavzevii) | Activity (Klebsiella pneumoniae [30]) | Activity (Pseudomonas aeruginosa)
